From PubChem
Most compounds without a hit are left out; they make up all but 2.3% or so of the library.
STAT3 act = STAT3 signaling activation; U3A cells, IL-6 STAT3-luciferase reporter, luminescence; 100% = signal with IL-6 EC80 alone; activation (% of control), % at 5.6 µM; 0.91% of 190,000 active; AID 871;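 active = activation above the screen-wide mean of compound activation plus 3 SD, cut at about 130% in these data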
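Material: STAT3-luciferase reporter U3A cells. Controls: IL-6-treated wells, 100% activation. Read-out: % activation versus median of IL-6-stimulated wells. Probe or stimulus: IL-6 stimulus at 33 ng/mL final. Timing: compound 1 h, then IL-6 6 h at 37 °C. Signal: reporter luminescence signal.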
HSP90 inh = blocks HSP90-mediated luciferase refolding in reticulocyte lysate | Rabbit reticulocyte lysate, luciferase refolding luminescence, 3 h | inhibition, % at 5.6 µM | 0.91% of 290,000 active;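 active = inhibition above the screen-wide mean plus 3 SD, computed separately per campaign, cut at about 16% in these data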;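 also: inhibitors lower the luminescence because luciferase stays unfolded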
STAT3 inh-1 = reduces IL-6 driven STAT3 reporter signal | inhibition, % at 5.5 µM | AID 862 | 0.89% of 190,000 active | U3A cells, IL-6 STAT3-luciferase reporter, luminescence; host cell line lacks STAT1;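 active = inhibition above the mean inhibition across all screened compounds plus 3 SD, cut at about 44% in these data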
PPC-1+TRAIL kill = PPC-1 cancer cell killing with TRAIL present | PPC-1 cells + TRAIL, ATPLite viability luminescence | cell killing (% activity), % at 4 µM or 5 µM | 0.41% of 220,000 active;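 active = cell killing above 50% in the first pass at 4 µM, then a duplicate retest at 5 µM averaging 50% or more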
C8 TRAIL sens = sensitizes caspase-8 expressing cells to TRAIL | inhibition (viability loss, TRAIL sensitization), % at 10 µM | NB7+C8 cells + TRAIL, ATPlite viability luminescence | 1% of 360,000 active | AID 624354;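 active = compounds causing at least 50% loss of cell viability in the single-dose screen, relative to plate controls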
STAT1 blocker = STAT1 signaling inhibition; NIH 3T3 STAT1-luciferase reporter, IFN-gamma, luminescence; inhibition, % at 5.5 µM; 0.35% of 200,000 active;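 active = inhibition above a set limit, the mean inhibition across all tested compounds plus 3 SD, cut at about 34% in these data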
STAT3 inh-2 = STAT3 inhibition, confirmation assay; shares compounds with STAT3 inh-1; U3A cells, IL-6 STAT3 luciferase reporter, luminescence; cell line lacks STAT1; inhibition, % at 5.7 µM; 45% of 1,200 active;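 active = inhibition above the hit cutoff computed for the primary STAT3 screen, cut at about 44% in these data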
NFkB inh STAT3ct = counter-screen for STAT3 inhibitors: NF-kappaB inhibition; shares compounds with STAT3 inh-1; HEK293T NF-kB luciferase reporter, TNF-alpha induced; inhibition, % at 5.7 µM; 36% of 1,200 active; AID 1308;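 active = inhibition above the mean of solvent-only control wells plus 3 SD, cutoff set per campaign, cut at about 13% in these data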
STAT1 inh 2 = inhibits STAT1, counter-screen to STAT3 inhibitors. NIH 3T3 STAT1-luciferase reporter, IFN-gamma induced, luminescence. shares compounds with STAT3 inh-1. inhibition, % at 5.7 µM. 27% of 1,200 active;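 active = inhibition above the mean plus 3 SD of solvent-only control wells, limit set per screening run, cut at about 16% in these data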
Numbers stand for hits; 0 = inactive; - = no result shown; ! = not active in a repeat.

SMILES	STAT3 act	HSP90 inh	STAT3 inh-1	PPC-1+TRAIL kill	C8 TRAIL sens	STAT1 blocker	STAT3 inh-2	NFkB inh STAT3ct	STAT1 inh 2
COCC1CCN(C(=O)c2cc(COc3ccc4ncccc4c3)on2)CC1	0	0	55.3	0	0	0	52.8	21.7	23.0
CCN1/C(=C/c2ccc3ccccc3[n+]2CC)C=Cc2ccccc21	0	0	92	0	59	0	90	52	22
CN1CCN(C(=O)c2cc3ccccc3[nH]2)CC1	-	0	-	-	0	-	-	-	-
CCc1ccc2nc(N(CCCN(C)C)C(=O)c3ccc(S(=O)(=O)N4CCCC4)cc3)sc2c1	-	0	-	-	0	-	-	-	-
O=C(Nc1ccc2sccc2c1)c1cccc(N2C(=O)CCC2=O)c1	0	0	0	0	0	0	-	-	-
CCCCCCCNC(=O)C1(CC2CC(c3cccc(Br)c3)=NO2)CCN(C(=O)Cc2ccc(F)cc2)CC1 (stereo not given)	-	-	-	-	0	-	-	-	-
C=CCn1cc(C(=O)NCCN(CC)CC)c(=O)c2cc(S(=O)(=O)N3CCCCCC3)ccc21	-	0	-	-	0	-	-	-	-
O=C(CSc1nnnn1C1CC2CCC1C2)Nc1ccnc2ccccc12 (stereo not given)	0	0	81.3	0	0	0	88.8	42.0	32.5
Cc1cc(NC(=O)CCN2C(=O)c3ccccc3C2=O)no1	0	0	0	0	0	0	-	-	-
Cc1ccc(N(C(=O)CCl)C(C(=O)NC2CCCCC2)c2cccnc2)cc1C (stereo not given)	0	0	70.3	0	-	0	101.5	40.0	40.0
Oc1ccc(-c2n[nH]c(=S)n2-c2ccc3c(c2)OCCO3)c(O)c1	0	16	48	0	0	0	44	0	0
Cc1ccc(S(=O)(=O)CC2CSc3nc4ccccc4n32)cc1 (stereo not given)	0	0	87.9	0	0	0	84.0	34.3	31.9
CCCC12CN3CC(C)(CN(C1)C3c1ccc3c(c1)OCO3)C2=O (stereo not given)	0	0	0	0	0	0	-	-	-
Cc1ccc(-c2cnc3c(Cl)c(C)nn3c2)cc1	0	0	82	0	0	0	0	22	0
Nc1nn(-c2cccc(F)n2)cc1-c1ccc(Cl)cc1	0	0	58.5	0	0	0	0	0	0
CS(=O)(=O)N1CCc2cc(-c3csc(NC(=O)Cc4cccs4)n3)ccc21	0	0	82	0	0	0	72	19	0
O=C(NCCCN1CCOCC1)c1ccc(Br)cc1	0	0	53	0	0	0	0	0	0
COc1ccc(Cc2noc(CN3CCC(c4ccncc4)CC3)n2)cc1OC	0	0	59.5	0	0	0	0	14.0	0
CC(=O)c1cn(CC(=O)Nc2ccc(C)c(C)c2)c2ccccc12	0	0	67	0	0	0	53	19	18
Cc1ccc(OCC(=O)NNC(=O)C2CCN(c3ncccn3)CC2)cc1	0	0	0	0	0	0	-	-	-
CC(C)CN1C(=O)c2ccc(C(=O)Nc3ccncc3)cc2C1=O	0	0	49	0	0	0	57	0	0
O=C(c1cc(COc2ccc3ncccc3c2)on1)N1CCCCCC1	0	0	53.2	0	0	0	59.2	12.9	0
COC(=O)c1sc(NC(=O)c2cc3c(s2)CCCC3)nc1C	0	0	0	0	0	0	-	-	-
COc1ccccc1OCC(=O)c1[nH]c(C)c(C(C)=O)c1C	0	0	56	0	0	0	46	0	0
COC(=O)CCCN=C1SCCN1Cc1ccccc1	-	0	-	-	0	-	-	-	-
SMILES	STAT3 act	HSP90 inh	STAT3 inh-1	PPC-1+TRAIL kill	C8 TRAIL sens	STAT1 blocker	STAT3 inh-2	NFkB inh STAT3ct	STAT1 inh 2
O=C1c2cccc3c(N4CCOCC4)c([N+](=O)[O-])cc(c23)C(=O)N1c1cccc2ccccc12	0	0	0	0	0	0	-	-	-
COc1ccc(C(=O)Nc2ccc3oc(Cc4ccc(Cl)cc4)nc3c2)cc1OC	0	0	51	0	0	0	45	0	0
O=C(/C=C/Nc1ccccc1F)c1cccs1	0	0	61	50	87	0	0	16	0
CCC(CC)c1nnc(NC(=O)c2ccc3c(c2)OCO3)s1	-	0	-	-	0	-	-	-	-
O=C(N/N=C/c1ccccc1)c1ccc(N2CCCC2=O)cc1	-	-	-	-	0	-	-	-	-
Cc1ccn2cc(-c3cc4ccccc4oc3=O)nc2c1	0	0	75	0	0	0	44	27	0
Cc1ccc(NC(=O)COc2ccccc2[N+](=O)[O-])nc1	0	0	51	0	60	0	0	0	0
CCN(CC)S(=O)(=O)c1ccc(N2CCOCC2)c(NC(=O)c2cccc3ccccc23)c1	0	0	0	0	0	0	-	-	-
COc1ccccc1-n1c(-c2ccccc2)c[n+]2c1CCc1ccccc1-2	0	0	86	0	0	34!	74	0	21
Cc1ccccc1N1CCN(C(=S)c2ccc(-c3cccc([N+](=O)[O-])c3)o2)CC1	0	0	0	0	0	0	-	-	-
O=C(Nc1ccc(Cl)c(Cl)c1)Nc1ccccc1C(=O)O	0	18	53	0	63	0	0	0	0
Cc1c(C(=O)O)nn(-c2cccc(C(F)(F)F)c2)c(=O)c1C#N	-	0	-	-	0	-	-	-	-
COc1ccc(CNC(=O)C2CCCN(c3nc4ccccc4o3)C2)c(OC)c1 (stereo not given)	0	0	0	0	0	0	-	-	-
Cc1cc(C(=O)CSc2nnc(N)s2)c(C)n1Cc1ccco1	0	0	46.3	0	0	0	0	0	0
CCc1cc2c(=O)c(-c3nc4ccccc4n3C)c(COCC(=O)O)oc2cc1O	0	0	0	0	0	0	-	-	-
O=C(O)c1cc(N/N=C/c2ccc(OCc3ccccc3)cc2)ccc1Cl	0	0	0	0	0	0	-	-	-
O=C(Nc1ccncc1)c1ccc(F)cc1	0	0	0	0	0	0	-	-	-
Cc1ccc(S(=O)(=O)C(C#N)c2nc3ccccc3nc2N2CCN(C)CC2)cc1C (stereo not given)	0	0	50	0	0	0	0	0	0
CCn1cc(C2C(C(=O)Nc3ccc(Br)cn3)=C(C)NC3=C2C(=O)CCC3)c(C)n1 (stereo not given)	0	0	0	0	0	0	-	-	-
Cc1oc(/N=C/c2ccc(Cl)cc2Cl)c(C#N)c1C	0	0	0	0	0	0	-	-	-
O=C(Nc1ccn(Cc2ccccc2F)n1)c1ccc(COc2ccc(Br)cc2)cc1	0	0	47.0	0	0	0	52.2	0	0
